These results are taken from ChEMBL document CHEMBL1132994, “Synthesis and anticonvulsant and neurotoxic properties of substituted N-phenyl derivatives of the phthalimide pharmacophore” (J Med Chem, 2000).

Calls of active or inactive are those of the source. The calls are words filed in the database; no cut-off is given here. Where only a bound is given, the exact number is not on record here.

One may read the ED50 as the dose that gives a 50% effect, or the effect in half of the subjects. A higher ED50 goes with a need for a large dose. In general, TD50 refers to the 50% point of the dose-response relation for the toxic effect studied. Read a low TD50 as greater toxicity.

Data set [1] concerns Mus musculus. The data set can be described thus: Neurotoxicity determined by rotarod test after intraperitoneal administration at a concentration of 300 mg/kg after 4 hours; Inactive. Format: functional, organism-based. Set-up: dose 300 mg/kg.
The subject of data set [2] is Mus musculus. Put plainly: Neurotoxicity by rotarod test after ip administration at a concentration of 300 mg/kg after 30 minutes; Active. Format: functional, organism-based. Set-up: dose 300 mg/kg. Background: Falling from the rotarod earlier than controls is read as motor impairment.
For data set [3], the system named is Mus musculus. Put plainly: Anticonvulsant activity in mice through seizures induced by subcutaneous pentylenetetrazole (scPTZ) tests after ip administration at a concentration of 300 mg/kg after 4 hours; Inactive. The class given is functional, organism-based. Set-up: dose 300 mg/kg.
For data set [4], the system named is Mus musculus. Put plainly: Anticonvulsant activity in mice through seizures induced by maximal electroshock (MES) tests after ip administration at a concentration of 100 mg/kg after 30 min; Active. The class given is functional, organism-based. On the set-up: dose 100 mg/kg.
Data set [5] relates to Mus musculus. Put plainly: Anticonvulsant activity in mice through seizures induced by maximal electroshock (MES) tests after ip administration at a concentration of 300 mg/kg after 4 hours; Inactive. The class given is functional, organism-based. On the set-up: dose 300 mg/kg. For orientation: In the maximal electroshock model the usual endpoint is tonic extension of the hind limbs.

Data set [6] deals with Mus musculus. The data set can be described thus: Anticonvulsant activity in mice through seizures induced by subcutaneous pentylenetetrazole (scPTZ) test after ip administration at a concentration of 300 mg/kg after 30 min; Inactive. The class given is functional, organism-based. Set-up: dose 300 mg/kg.
The subject of data set [7] is Rattus norvegicus. The data set can be described thus: Anticonvulsant activity was measured in rats through seizures induced by maximal electroshock (MES) tests by oral administration of drug after 4 hours. The class given is functional. The procedure, abridged: (§1)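 Rats given a single oral dose of 30 or 50 mg/kg, depending on compound; MES protection scored at 15, 30, 60, 120 and 240 min. Activity graded by fraction of animals protected (0-25%, 25-50%, 50-75%, 75-100%); neurotoxicity monitored at the same time points.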

Data set [8] has as its system Rattus norvegicus. The data set can be described thus: Anticonvulsant activity was measured in rats through seizures induced by maximal electroshock (MES) tests by oral administration of drug at a concentration of 30 mg/kg after 2 hours. Format: functional. The procedure, abridged: as §1
The test system of data set [9] is Rattus norvegicus. The data set can be described thus: Anticonvulsant activity in rats through seizures induced by maximal electroshock (MES) tests by oral administration of drug at a concentration of 30 mg/kg after 15 minutes; No activity. The class given is functional, organism-based. Set-up: dose 30 mg/kg. The procedure, abridged:
as §1

Data set [10] relates to Rattus norvegicus. Put plainly: Anticonvulsant activity in rats through seizures induced by maximal electroshock (MES) tests by oral administration of drug at a concentration of 30 mg/kg after 30 minutes. The class given is functional. The procedure, abridged:
as §1

For data set [11], the system named is Rattus norvegicus. The data set can be described thus: Anticonvulsant activity in rats through seizures induced by maximal electroshock (MES) tests after oral administration at a concentration of 30 mg/kg after 1 hour. The class given is functional. In short, it runs like this:
as §1

Data set [12] deals with Rattus norvegicus. Put plainly: Toxicity screening in rats dosed orally with the compound; No toxicity. The class given is functional, organism-based. The procedure, abridged: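 Rats given a single oral dose of 30 or 50 mg/kg, depending on compound. Minimal neurotoxicity was scored at 15, 30, 60, 120 and 240 min after dosing, alongside the MES test. Scores are graded by the percentage of animals affected.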

For data set [13], the system named is Mus musculus. The data set can be described thus: Neurotoxicity by rotarod test after intraperitoneal administration at a concentration of 300 mg/kg after 4 hours; Active. Format: functional, organism-based. On the set-up: dose 300 mg/kg.
In data set [14] the test system is Mus musculus. The data set can be described thus: Anticonvulsant activity in mice through seizures induced by maximal electroshock (MES) tests after ip administration at a concentration of 300 mg/kg after 4 hours; Active. The class given is functional, organism-based. On the set-up: dose 300 mg/kg.
Data set [15] has as its system Mus musculus. Put plainly: Anticonvulsant activity in mice through seizures induced by sc pentylenetetrazole (intraperitoneal administration at a concentration of 300 mg/kg after 4 hours; Inactive. On the set-up: dose 300 mg/kg. The class given is functional, organism-based.
Data set [16] relates to Mus musculus. The data set can be described thus: Neurotoxicity by rotarod test after intraperitoneal administration at a concentration of 300 mg/kg after 30 minutes; Active. Set-up: dose 300 mg/kg. Format: functional, organism-based.
The test system of data set [17] is Mus musculus. The data set can be described thus: Anticonvulsant activity in mice through seizures induced by subcutaneous pentylenetetrazole (scPTZ) tests after ip administration at a concentration of 300 mg/kg after 30 min; Active. The class given is functional, organism-based. On the set-up: dose 300 mg/kg.
Data set [18] relates to Rattus norvegicus. Put plainly: Anticonvulsant activity was measured in rats through seizures induced by maximal electroshock (MES) tests by oral administration of drug at a concentration of 30 mg/kg after 15 minutes. Format: functional. The procedure, abridged:
as §1

In data set [19] the test system is Rattus norvegicus. Put plainly: Anticonvulsant activity was measured in rats through seizures induced by maximal electroshock (MES) tests by oral administration of drug at a concentration of 30 mg/kg after 30 minutes. Format: functional. In short, it runs like this:
as §1

The subject of data set [20] is Mus musculus. Put plainly: Neurotoxicity by rotarod test after intraperitoneal administration at a concentration of 300 mg/kg after 30 minutes; active. Set-up: dose 300 mg/kg. Format: functional, organism-based.
The subject of data set [21] is Mus musculus. Put plainly: Anticonvulsant activity in mice through seizures induced by maximal electroshock (MES) tests after intraperitoneal administration at a concentration of 100 mg/kg after 30 min; active. Format: functional, organism-based. On the set-up: dose 100 mg/kg.
In data set [22] the test system is Mus musculus. The data set can be described thus: Anticonvulsant activity in mice through seizures induced by maximal electroshock (MES) tests after ip administration at a concentration of 300 mg/kg after 4 hours; active. The class given is functional, organism-based. Set-up: dose 300 mg/kg.
Data set [23] deals with Mus musculus. The data set can be described thus: Anticonvulsant activity in mice through seizures induced by subcutaneous pentylenetetrazole (scPTZ) tests after ip administration at a concentration of 300 mg/kg after 30 min; Inactive. The class given is functional, organism-based. Set-up: dose 300 mg/kg.
Data set [24] deals with Rattus norvegicus. The data set can be described thus: Anticonvulsant activity was measured in rats through seizures induced by maximal electroshock (MES) tests by oral administration of drug after 2 hours. The class given is functional. The procedure, abridged: as §1
Data set [25] relates to Rattus norvegicus. Put plainly: Anticonvulsant activity was measured in rats through seizures induced by maximal electroshock (MES) tests by oral administration of drug after 30 minutes. The class given is functional. In short, it runs like this:
as §1

In data set [26] the test system is Rattus norvegicus. Put plainly: Anticonvulsant activity was measured in rats through seizures induced by maximal electroshock (MES) tests by oral administration of drug after 1 hour. The class given is functional. In short, it runs like this:
as §1

The subject of data set [27] is Rattus norvegicus. Put plainly: Effective dose required to assure anticonvulsant protection in 50% of rats dosed orally by scPTZ test. To be noted: po. Format: functional. The procedure, abridged: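 Rats dosed orally; ED50 is the dose giving anticonvulsant protection in 50% of animals in the MES or scPtz test. TD50 is the minimal neurotoxic dose in 50% of animals. Time to peak effect was also determined.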

The nature of data set [28]: dose eliciting minimal neurological toxicity in 50% of animals. The settings on record: rat, in vivo. The class given is organism-based.
Data set [29] deals with Rattus norvegicus. Put plainly: Anticonvulsant activity was measured in rats through seizures induced by maximal electroshock (MES) tests by oral administration of drug after 15 minutes. The class given is functional. The procedure, abridged:
as §1

As for `Nc1ccc(N2C(=O)c3ccccc3C2=O)cc1`, the outcome in the data set with Mus musculus [1], in the data set with Mus musculus [3], with Mus musculus [5] and with Mus musculus [6] was inactive. Besides, the result with Mus musculus [2] and in the data set on Mus musculus [4] was Active. For the same molecule, the Activity in animals in the data set with Rattus norvegicus [7] was 25%; with Rattus norvegicus [8], 50%; in the data set on Rattus norvegicus [9], “No activity”; in the data set with Rattus norvegicus [10], 25%; in the data set on Rattus norvegicus [11], 75%. The Toxicity entry in the data set with Rattus norvegicus [12] is “Not toxic”.
As for `Nc1cccc(N2C(=O)c3ccccc3C2=O)c1`, the result in the data set with Mus musculus [13], in the data set on Mus musculus [4], in the data set on Mus musculus [14], in the data set on Mus musculus [16] and with Mus musculus [17] was Active. In addition, in the data set with Mus musculus [15], the outcome was inactive. Moreover, the Activity in animals in the data set on Rattus norvegicus [7] amounted to 100%; in the data set with Rattus norvegicus [18], 50%; in the data set on Rattus norvegicus [8], 75%; in the data set on Rattus norvegicus [19], 100%; in the data set with Rattus norvegicus [11] it was 75%. The Toxicity entry with Rattus norvegicus [12] is “Not toxic”.
As to `O=C1NC(=O)C(c2ccccc2)(c2ccccc2)N1` [PHENYTOIN], the result in the data set on Mus musculus [20], in the data set on Mus musculus [21] and in the data set on Mus musculus [22] was Active. Also, the outcome in the data set on Mus musculus [1], in the data set with Mus musculus [3] and in the data set on Mus musculus [23] was inactive. Besides, the Activity in animals in the data set on Rattus norvegicus [7] is given as 25%; in the data set on Rattus norvegicus [24] it was 100%; in the data set on Rattus norvegicus [25], 100%; in the data set on Rattus norvegicus [26], 100%; in the data set on Rattus norvegicus [29], 100%. Moreover, the ED50 in the data set with Rattus norvegicus [27] was more than 800 mg/kg. Also, in [28], the TD50 was more than 3000 mg/kg.
